6 compounds from ChEMBL document CHEMBL1147849, “Synthesis and recognition of novel isonucleoside triphosphates by DNA polymerases” (Bioorg Med Chem, 2007) can be followed below.

Activity calls are given as the source filed them. The calls are words filed in the database; no cut-off is given here.

One assay relates to Thermus aquaticus. Nature of the assay: Inhibition of Thermus acquaticus DNA polymerase-mediated DNA synthesis assessed as DNA chain termination. The gist of the method:
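Taq polymerase primer extension: 25-mer template (A, T, G or C at the first target site) and 5′-FITC 17-mer primer, 20 pmol each. Buffer was 50 mM KCl, 10 mM Tris–HCl pH 9.0, 1.5 mM MgCl₂, 0.1% Triton X-100. Triphosphate or dNTPs 1 nmol each, 2 U enzyme, 50 °C for 1.5 h. Read-out by denaturing polyacrylamide gel electrophoresis.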

Assay [1] can be described thus: Inhibition of 9 Nm DNA polymerase-mediated DNA synthesis assessed as DNA chain termination. The method, boiled down: (§1)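 25-mer template (four variants, each with A, T, G or C at the first target site) annealed to a 5′-FITC 17-mer primer, 20 pmol each. Annealing was done by cooling quickly from 90 to 0 °C in buffer: 10 mM KCl, 10 mM (NH₄)₂SO₄, 20 mM Tris–HCl pH 8.8, 2 mM MgSO₄, 0.1% Triton X-100. Reactions held triphosphate or dNTPs (1 nmol each) and 2 U polymerase, 50 °C, 1.5 h. Products were resolved by denaturing PAGE.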

The nature of assay [2]: Ratio of Vmax to Km for 9 Nm DNA polymerase. The method, boiled down:
(§2)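 Kinetics with 9°N DNA polymerase at 0.01 U/µL in the supplier's buffer. Primer was annealed to template 2 (T at the target site), 2 µM primer–template complex, with varying concentrations of dATP or the isonucleoside triphosphate.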

The nature of assay [3]: Activity of 9 Nm DNA polymerase enzyme. The method, boiled down:
as §2

A short description of assay [4]: Inhibition of Therminator DNA polymerase-mediated DNA synthesis assessed as DNA chain termination. The method, boiled down: as §1
The nature of assay [5]: Inhibition of Vent(exo-) DNA polymerase-mediated DNA synthesis assessed as DNA chain termination. The method, boiled down: as §1
A short description of assay [6]: Inhibition of Deep Vent(exo-) DNA polymerase-mediated DNA synthesis assessed as DNA chain termination. The gist of the method:
as §1

In the case of `Cc1cn([C@H]2CO[C@@H](CCOP(=O)(O)OP(=O)(O)OP(=O)(O)O)[C@@H]2O)c(=O)[nH]c1=O`, the result (in the assay with Thermus aquaticus; in assay [1]) was Active.

In the case of `Nc1nc2c(ncn2[C@H]2CO[C@@H](CCOP(=O)(O)OP(=O)(O)OP(=O)(O)O)[C@@H]2O)c(=O)[nH]1`, the result (in the assay with Thermus aquaticus; in assay [1]) was Active.

Take `Nc1ncnc2c1ncn2[C@H]1C[C@H](O)[C@@H](COP(=O)(O)OP(=O)(O)OP(=O)(O)O)O1`: the Vmax/Km in assay [2] was determined as 8.63e+06 M⁻¹. Moreover, in assay [3], the Michaelis constant (Km) (as a rule, the substrate concentration at which the rate is half of its maximum) is 0.78 µM and the Vmax is 6.73 %/min.

Consider `C=CCOC[C@@H]1O[C@@H](COP(=O)(O)OP(=O)(O)OP(=O)(O)O)[C@H](O)[C@H]1n1cc(C)c(=O)[nH]c1=O`, for which the outcome (with Thermus aquaticus; in assay [1]) was Active.

On to `Nc1ncnc2c1ncn2[C@@H]1CO[C@H](COP(=O)(O)OP(=O)(O)OP(=O)(O)O)[C@H]1O`, for which the result in assay [4], in assay [5] and in assay [1] was inactive. The result (in the assay with Thermus aquaticus; in assay [6]) was Active.

On to `Nc1ccn([C@H]2CO[C@@H](CCOP(=O)(O)OP(=O)(O)OP(=O)(O)O)[C@@H]2O)c(=O)n1`, for which the outcome (with Thermus aquaticus; in assay [1]) was Active.
